Data on 3 molecules can be found in publication PMC5969509 (Chemical Science, 2018).

One assay deals with PHD3. Kind of assay: 3CBt capture. As to conditions: 3CBt 26 µM. It is filed as binding, human.
The next assay has as its system PHD2. Kind of assay: 3CBt capture. It is filed as binding, human.
A further assay relates to PHD2:HIF1-α complex. Put plainly: 3CBt capture of PHD:HIF1-α complex from RCC4 cell lysates. The class given is binding. As to conditions: RCC4 cells in hypoxia, 3CBt 52 µM, western blot.
For another assay, the system named is PHD1. Kind of assay: 3CBt capture. The class given is binding, human. The note with it: protein 10 µM, 3CBt 26 µM, Coomassie SDS-PAGE.
The target in assay [1] is catalytic domain of PHD2 (residues 181–426, tPHD2) with N-terminal His-tag and C-terminal biotinylation (tPHD2_(HisBio)) (human) (UniProt Q9GZT9). Put plainly: BLI. In general terms: In BLI a coated tip is dipped into the sample, and binding shifts an interference pattern.
Assay [2] has the same target. Put plainly: BLI. This is another data set of the same source.
The target of assay [3] is tPHD2HisBio (catalytic domain of PHD2, residues 181-426) (Homo sapiens, UniProt Q9GZT9). Kind of assay: Biolayer interferometry, tPHD2HisBio immobilised via C-terminal biotin. The class given is binding. Put shortly: (§1)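 Recombinant protein (tPHD2HisBio or KDM4A) was expressed in E. coli BL21 (DE3) and loaded onto biosensors. Binding was measured by biolayer interferometry as cycles of association and dissociation across a dilution series of test peptide. A DMSO-only sensor included in each run was subtracted to correct for drift, and the traces were fitted globally.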

A further assay deals with tPHD2 (Homo sapiens, UniProt Q9GZT9). Kind of assay: Biolayer interferometry, tPHD2 immobilised via N-terminal His-tag. It is filed as binding. As to conditions: BLI; tPHD2 denatured chemically or thermally.
Another assay has as its system KDM4A. Put plainly: Biolayer interferometry, binding to KDM4A. The note with it: BLI, 3-fold dilution series. Also on record: species or system human. Put shortly:
as §1

Like-named read-outs stand apart in the source and are kept apart here. Positions of bridges follow the written chain, without caps; N, C: chain ends. Non-standard residues stand in square brackets, D forms with d. Residues, ends and D or L forms follow the SMILES beside them.

tPHD2HisBio (catalytic domain of PHD2, residues 181-426), sequence (Q9GZT9 181-426): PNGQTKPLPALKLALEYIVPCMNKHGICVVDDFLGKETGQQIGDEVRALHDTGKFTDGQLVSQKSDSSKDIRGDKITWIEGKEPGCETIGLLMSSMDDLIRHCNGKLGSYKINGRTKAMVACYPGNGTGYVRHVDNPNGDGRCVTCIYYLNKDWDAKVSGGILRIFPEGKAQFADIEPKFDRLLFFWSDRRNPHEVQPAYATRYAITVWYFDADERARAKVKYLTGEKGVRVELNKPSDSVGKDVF
catalytic domain of PHD2 (residues 181–426, tPHD2) with N-terminal His-tag and C-terminal biotinylation (tPHD2_(HisBio)) (human), sequence (Q9GZT9 181-426): as above
tPHD2, sequence (Q9GZT9 181-426): as above

Regarding “DYVWL T DT W VL SRTCGSGSGSZ (sidechain bridge or staple) [3CBt]”, in the assay on PHD3 (hypoxic conditions, western blot), the “capture of endogenous PHD3 from Hep3B cell lysates” value is on record as “able to affinity purify”. Also, in the assay with PHD3 (protein 10 µM, Coomassie SDS-PAGE), the “capture of recombinant full length PHD3” value is “able to capture”. Moreover, in the assay on PHD2 (hypoxic (1% O2) Hep3B cells, western blot, 3CBt 13 µM), the “capture of endogenous PHD2 from Hep3B cell lysates” value is “could be captured”. In the assay with PHD2 (protein 10 µM, 3CBt 26 µM, Coomassie SDS-PAGE), the “recovery of recombinant full-length PHD2” value is listed as “recovered in a 3CBt-dependent manner”. Moreover, the “recovery of isolated recombinant tPHD2” value with PHD2 (streptavidin magnetic beads, Coomassie SDS-PAGE, tPHD2 100 nM, 3CBt 520 nM) is recorded as “High levels of tPHD2 recovery”. Besides, the “co-purification of HIF1-α and PHDs at endogenous levels” value with PHD2:HIF1-α complex was “could co-purify HIF1-α and PHDs at endogenous levels”. Besides, the “capture of recombinant full length PHD1” value in the assay with PHD1 was “able to capture”.
A word on the Kd: it is the free concentration of one partner at which half of the binding sites on the other are occupied at equilibrium, for simple one-to-one binding. The low end stands for higher affinity, the high end for lower affinity. Take “C-terminal oxygen dependent domain (CODD), a fragment peptide of HIF1-α”: the figures for the Kd in assay [1] and in assay [2] were 5.2 µM and 6.3 µM, respectively.
In assay [3], `CC(C)C[C@@H]1NC(=O)[C@H](Cc2c[nH]c3ccccc23)NC(=O)[C@H](C(C)C)NC(=O)[C@@H](Cc2ccc(O)cc2)NC(=O)CSC[C@@H](C(N)=O)NC(=O)[C@H]([C@@H](C)O)NC(=O)[C@H](CCCNC(=N)N)NC(=O)[C@H](CO)NC(=O)[C@H](CC(C)C)NC(=O)[C@H](C(C)C)NC(=O)[C@H](Cc2c[nH]c3ccccc23)NC(=O)[C@H]([C@@H](C)O)NC(=O)[C@H](CC(=O)O)NC(=O)[C@H]([C@@H](C)O)NC1=O` [3C] ({CH2CO}-[dY]VWLTDTWVLSRTC-NH2; thioether N-14) returned a Kd of 0.00027 µM. In assay [3] (BLI, C-terminal biotin immobilisation), the “dissociative half-life t1/2” value amounted to 1.13 h. Further, the “binding to denatured tPHD2” value at tPHD2 was “abolished”. For the same molecule, in the assay with KDM4A, the “binding to KDM4A” value is recorded as “almost no detectable binding”.
